Data on 2 molecules can be found in ChEMBL document CHEMBL4184319, “Fluorescent-Labeled Selective Adenosine A2B Receptor Antagonist Enables Competition Binding Assay by Flow Cytometry” (J Med Chem, 2018).

Experiment [1] concerns the target T1, Adenosine receptor A3 (Rattus norvegicus, UniProt P28647).
T1 sequence (P28647 whole entry): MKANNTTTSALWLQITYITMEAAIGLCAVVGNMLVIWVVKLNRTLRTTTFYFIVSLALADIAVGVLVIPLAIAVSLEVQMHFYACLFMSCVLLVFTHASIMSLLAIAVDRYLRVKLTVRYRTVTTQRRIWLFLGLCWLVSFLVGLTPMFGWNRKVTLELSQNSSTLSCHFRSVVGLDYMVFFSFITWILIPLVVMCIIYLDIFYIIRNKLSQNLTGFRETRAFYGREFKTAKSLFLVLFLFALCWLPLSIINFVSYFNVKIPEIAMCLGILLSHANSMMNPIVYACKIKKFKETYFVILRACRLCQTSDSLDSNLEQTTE
The experiment can be described thus: Displacement of [3H]-(R)-PIA from adenosine A3 receptor in rat testis membranes. The class given is cell membranes, Membrane. Background: Loss of bound radioactivity is the signal in a displacement assay; it reports binding, not function.

For experiment [2], the target named is Adenosine receptor A1 (Rattus norvegicus) (UniProt P25099). The experiment can be described thus: Displacement of [3H]-CHA from adenosine A1 receptor in rat striatal membranes.
The target in the next experiment is T2, Adenosine receptor A1 (Rattus norvegicus, UniProt P25099).
T2 sequence (P25099 whole entry): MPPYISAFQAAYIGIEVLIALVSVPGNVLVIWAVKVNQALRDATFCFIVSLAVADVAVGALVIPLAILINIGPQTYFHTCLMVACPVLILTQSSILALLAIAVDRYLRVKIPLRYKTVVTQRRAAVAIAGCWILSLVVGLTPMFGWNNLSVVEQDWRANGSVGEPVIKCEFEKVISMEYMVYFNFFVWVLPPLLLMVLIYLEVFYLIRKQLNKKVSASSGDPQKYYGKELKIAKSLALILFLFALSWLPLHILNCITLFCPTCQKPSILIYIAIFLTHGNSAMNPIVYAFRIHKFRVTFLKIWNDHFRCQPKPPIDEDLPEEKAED
In words: Displacement of [3H]-CHA from adenosine A1 receptor in rat cortical membranes. The class given is cell membranes.

Experiment [3] has as its target T3, Adenosine receptor A3 (Homo sapiens, UniProt P0DMS8).
T3 sequence (P0DMS8 whole entry): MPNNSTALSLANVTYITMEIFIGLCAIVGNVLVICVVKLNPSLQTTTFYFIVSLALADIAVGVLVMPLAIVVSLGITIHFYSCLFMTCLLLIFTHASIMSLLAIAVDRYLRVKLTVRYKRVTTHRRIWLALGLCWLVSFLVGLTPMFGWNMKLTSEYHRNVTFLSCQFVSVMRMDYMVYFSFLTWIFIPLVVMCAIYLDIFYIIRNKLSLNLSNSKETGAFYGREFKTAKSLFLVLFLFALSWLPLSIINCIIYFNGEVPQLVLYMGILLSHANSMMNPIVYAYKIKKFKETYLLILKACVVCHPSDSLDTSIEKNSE
The experiment can be described thus: Displacement of [3H]PSB-11 from recombinant human adenosine A3 receptor expressed in CHO cell membranes after 180 mins by liquid scintillation counting method. The gist of the method: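 Human A3AR CHO cell membranes were pre-incubated 10–15 min with adenosine deaminase (0.12 IU/mL), then incubated with [3H]PSB-11 (1 nM) at rt, with 2.5% DMSO final. Nonspecific binding was defined with 100 µM R-PIA. Incubation ended by GF/B filtration with ice-cold 50 mM Tris-HCl (pH 7.4) rinses. Test compounds were run at 6–7 concentrations over 3 log units, in ≥3 independent experiments in duplicate.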

Experiment [4] has as its target T4, Adenosine receptor A2b (Homo sapiens, UniProt P29275).
T4 sequence (P29275 whole entry): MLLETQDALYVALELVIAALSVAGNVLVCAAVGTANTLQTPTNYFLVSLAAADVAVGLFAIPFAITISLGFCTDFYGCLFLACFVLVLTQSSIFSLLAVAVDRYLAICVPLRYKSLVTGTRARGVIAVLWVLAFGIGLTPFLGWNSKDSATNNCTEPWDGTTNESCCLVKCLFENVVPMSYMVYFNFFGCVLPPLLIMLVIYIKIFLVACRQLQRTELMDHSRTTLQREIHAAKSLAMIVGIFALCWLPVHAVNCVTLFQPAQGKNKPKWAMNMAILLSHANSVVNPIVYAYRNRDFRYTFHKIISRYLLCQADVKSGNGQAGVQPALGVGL
The experiment can be described thus: Antagonist activity at recombinant human adenosine A2B receptor expressed in CHO cell membranes assessed as inhibition of NECA-induced cAMP accumulation preincubated for 1 hr followed by NECA induction measured after 5 mins in presence of [3H]cAMP and bovine cAMP-binding protein by liquid scintillation counting method. The class given is functional. In short, it runs like this: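 CHO cells stably expressing human A2BAR, pre-incubated with antagonist dilutions for 1 h at 37°C, then stimulated with NECA (10 µM final) for 5 min at 37°C. Reaction stopped with hot (90 °C) lysis solution (4 mM EDTA, 0.01 % Triton X100). cAMP quantified by radioactive competition with [³H]cAMP and bovine adrenal cAMP-binding protein. Response expressed as % of NECA response without antagonist. Means ± SEM, three independent experiments in duplicate.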

Experiment [5] concerns the target T4, Adenosine receptor A2b. In words: biochemical.
The target of experiment [6] is T4, Adenosine receptor A2b. The experiment can be described thus: Displacement of PSB-12105 from recombinant human adenosine A2B receptor expressed in CHO cell membranes preincubated for 30 mins followed by PSB-12105 addition measured after 20 mins by flow cytometric method. The format is cell-based. In short, it runs like this:
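Live CHO-hA2B cells were pre-treated with ADA (2 U/mL, 2 h, 37°C), detached with 5 mM EDTA, and resuspended in HBSS with 2 U/mL ADA at 2.5×10^5 cells/well in 96-well format. Antagonists pre-incubated 30 min at 37°C, then fluorescent ligand (100 nM) added for 20 min at 37°C. 3-5 independent experiments in duplicate.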
In general terms: In flow cytometry, cells or beads pass a laser one at a time.

Each structure is given as a SMILES string. A value given as a limit tells only on which side of the number the result lay.

As a reminder, the Ki is a dissociation constant, usually derived from enzyme kinetics or from competition with a known ligand. Turning to `CCNC(=O)[C@H]1O[C@@H](n2cnc3c(NCCCCCCNS(=O)(=O)c4cccc5c(N(C)C)cccc45)ncnc32)[C@H](O)[C@@H]1O`, the Ki on Adenosine receptor A3 [1] is 3600 nM; in experiment [2], 4600 nM; on Adenosine receptor A1, 27 nM.
What is called IC50 is the midpoint of a concentration-inhibition curve. Take `CCCn1c(=O)[nH]c2nc(-c3ccc(S(=O)(=O)N4CCN(c5ccc(Cl)cc5)CC4)cc3)[nH]c2c1=O`: the Ki on Adenosine receptor A3 [3] is greater than 10000 nM. The IC50 on Adenosine receptor A2b [4] was determined as 18.3 nM; at Adenosine receptor A2b [5], 0.534 nM; on Adenosine receptor A2b [6], 0.739 nM.
